Test results published in ChEMBL document CHEMBL1130195, “6-Chloro-5-methyl-1-[[2-[(2-methyl-3-pyridyl)oxy]-5-pyridyl]carbamoyl]- indoline (SB-242084): the first selective and brain penetrant 5-HT2C receptor antagonist” (J Med Chem, 1997).

Legend:
Rattus norvegicus = assay: Mean dose required to reverse m-chlorophenyl-piperazine (mCPP) induced hypolocomotion (7 mg/kg ip administered 30 min pretest); assay type: functional; settings: 0.5 h, read-out: ID50 (the source's name)
Procedure, shortened: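 Test compound given orally. Hypolocomotion was induced by mCPP, 7 mg/kg ip, 30 min pretest. The ID50 is the dose reversing hypolocomotion by 50%, reported as mean with confidence limits.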

[1] = target: T1, 5-hydroxytryptamine receptor 2C (Homo sapiens, UniProt P28335); assay: Displacement of [3H]mesulergine from 5-hydroxytryptamine 2C receptor expressed in HEK 293 cells; assay type: cell-based, HEK293
T1 sequence (P28335 whole entry): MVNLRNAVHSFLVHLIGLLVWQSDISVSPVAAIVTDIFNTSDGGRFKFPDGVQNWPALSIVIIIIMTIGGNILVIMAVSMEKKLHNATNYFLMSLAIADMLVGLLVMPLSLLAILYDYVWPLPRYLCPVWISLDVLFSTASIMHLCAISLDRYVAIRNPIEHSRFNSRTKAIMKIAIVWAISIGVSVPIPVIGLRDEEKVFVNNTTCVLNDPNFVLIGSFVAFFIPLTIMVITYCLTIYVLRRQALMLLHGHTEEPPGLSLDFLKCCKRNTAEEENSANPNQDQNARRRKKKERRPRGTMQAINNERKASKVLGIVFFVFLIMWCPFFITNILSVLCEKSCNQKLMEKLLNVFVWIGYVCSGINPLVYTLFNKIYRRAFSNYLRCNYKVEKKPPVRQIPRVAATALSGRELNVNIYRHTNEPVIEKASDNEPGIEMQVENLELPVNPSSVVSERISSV
Procedure, shortened: (§1)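 Human cloned receptors expressed in HEK 293 cells. Radioligands: [3H]5-HT for 5-HT2B, [3H]ketanserin for 5-HT2A, [3H]mesulergine for 5-HT2C. Each value is the mean of at least two determinations, each within 0.2 log unit of the mean.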

[2] = target: Serotonin 2 receptors; 5-HT2a & 5-HT2c (Homo sapiens) (UniProt P28223+P28335); assay: Selectivity for 5-HT2C over 5-HT2A receptor; assay type: protein assay
[3] = target: 5-hydroxytryptamine receptor 2A (Homo sapiens, UniProt P28223); assay: Displacement of [3H]ketanserin from 5-hydroxytryptamine 2A receptor expressed in HEK 293 cells; assay type: cell-based, HEK293; procedure, shortened: as §1
Cytochrome P450 3A4 [4] = target: T2, Cytochrome P450 3A4 (Homo sapiens, UniProt P08684); assay: Inhibition of heterologously expressed human Cytochrome P450 3A at 1 uM; assay type: ADME
Cytochrome P450 2C9 = Cytochrome P450 2C9 (Homo sapiens, UniProt P11712); assay: Inhibition of heterologously expressed human Cytochrome P450 2C9 at 100 uM; assay type: ADME
[5] = target: Cytochrome P450 2C19 (Homo sapiens) (UniProt P33261); assay: Inhibition of heterologously expressed human Cytochrome P450 2C19 at 100 uM
Cytochrome P450 1A2 = target: T3, Cytochrome P450 1A2 (Homo sapiens, UniProt P05177); assay: Inhibition of heterologously expressed human Cytochrome P450 1A2 at 500 uM; assay type: ADME
T3 sequence (P05177 whole entry): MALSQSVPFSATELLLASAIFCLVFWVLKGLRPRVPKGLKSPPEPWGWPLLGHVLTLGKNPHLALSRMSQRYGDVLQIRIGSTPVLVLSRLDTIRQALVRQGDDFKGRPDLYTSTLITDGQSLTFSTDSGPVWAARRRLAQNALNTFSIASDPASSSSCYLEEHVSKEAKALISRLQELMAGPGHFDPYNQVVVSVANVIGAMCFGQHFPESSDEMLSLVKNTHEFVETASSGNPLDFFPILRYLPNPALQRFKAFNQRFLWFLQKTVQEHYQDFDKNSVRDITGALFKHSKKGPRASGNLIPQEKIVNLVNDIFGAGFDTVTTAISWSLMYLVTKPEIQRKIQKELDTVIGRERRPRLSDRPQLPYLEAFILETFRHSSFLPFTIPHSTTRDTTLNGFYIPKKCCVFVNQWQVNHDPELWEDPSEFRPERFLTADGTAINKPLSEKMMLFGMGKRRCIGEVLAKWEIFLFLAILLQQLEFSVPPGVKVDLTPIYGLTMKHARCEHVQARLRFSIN

[6] = target: 5-hydroxytryptamine receptor 2B (Homo sapiens, UniProt P41595); assay: Displacement of [3H]5-HT from 5-hydroxytryptamine 2B receptor expressed in HEK 293 cells; assay type: cell-based, HEK293; procedure, shortened: as §1
Cytochrome P450 2D6 = Cytochrome P450 2D6 (Homo sapiens, UniProt P10635); assay: Inhibition of heterologously expressed human Cytochrome P450 2D6 at 10 uM; assay type: ADME
[7] = target: Cytochrome P450 2C19 (Homo sapiens) (UniProt P33261); assay: Inhibition of heterologously expressed human Cytochrome P450 2C19 at 100 uM; remark: listed apart in the source
Cytochrome P450 3A4 [8] = target: T2, Cytochrome P450 3A4; assay: Inhibition of heterologously expressed human Cytochrome P450 3A at 1 uM

Sequence of Cytochrome P450 2D6 (P10635 whole entry): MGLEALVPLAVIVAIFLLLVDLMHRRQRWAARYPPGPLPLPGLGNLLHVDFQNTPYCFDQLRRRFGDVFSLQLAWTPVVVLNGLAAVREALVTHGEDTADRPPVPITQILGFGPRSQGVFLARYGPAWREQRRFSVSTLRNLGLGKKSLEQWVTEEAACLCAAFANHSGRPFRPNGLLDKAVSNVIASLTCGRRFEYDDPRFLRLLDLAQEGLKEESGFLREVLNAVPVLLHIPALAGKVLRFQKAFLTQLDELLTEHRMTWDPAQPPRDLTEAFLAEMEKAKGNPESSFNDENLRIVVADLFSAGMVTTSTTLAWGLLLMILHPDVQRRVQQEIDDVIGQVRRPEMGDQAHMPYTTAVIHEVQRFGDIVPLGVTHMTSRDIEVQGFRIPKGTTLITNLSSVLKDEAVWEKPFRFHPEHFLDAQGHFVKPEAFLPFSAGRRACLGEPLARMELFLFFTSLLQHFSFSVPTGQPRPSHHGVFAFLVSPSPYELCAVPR
Sequence of Cytochrome P450 2C9 (P11712 whole entry): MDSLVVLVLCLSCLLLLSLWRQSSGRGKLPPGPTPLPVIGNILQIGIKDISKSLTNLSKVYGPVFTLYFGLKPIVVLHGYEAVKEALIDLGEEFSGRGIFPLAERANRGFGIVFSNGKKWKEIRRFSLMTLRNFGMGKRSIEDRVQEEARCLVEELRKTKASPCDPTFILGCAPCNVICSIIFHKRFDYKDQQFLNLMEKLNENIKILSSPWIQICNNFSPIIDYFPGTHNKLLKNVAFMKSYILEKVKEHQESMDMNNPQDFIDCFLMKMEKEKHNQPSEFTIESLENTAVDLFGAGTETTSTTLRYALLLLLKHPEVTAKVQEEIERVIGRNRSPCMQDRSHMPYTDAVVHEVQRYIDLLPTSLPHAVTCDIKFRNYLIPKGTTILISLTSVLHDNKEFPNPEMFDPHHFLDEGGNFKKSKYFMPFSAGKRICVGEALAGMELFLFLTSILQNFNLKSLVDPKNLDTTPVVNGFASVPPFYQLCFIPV
Sequence of Serotonin 2 receptors; 5-HT2a & 5-HT2c (Homo sapiens) (P28223 whole entry, looked up, one chain of several): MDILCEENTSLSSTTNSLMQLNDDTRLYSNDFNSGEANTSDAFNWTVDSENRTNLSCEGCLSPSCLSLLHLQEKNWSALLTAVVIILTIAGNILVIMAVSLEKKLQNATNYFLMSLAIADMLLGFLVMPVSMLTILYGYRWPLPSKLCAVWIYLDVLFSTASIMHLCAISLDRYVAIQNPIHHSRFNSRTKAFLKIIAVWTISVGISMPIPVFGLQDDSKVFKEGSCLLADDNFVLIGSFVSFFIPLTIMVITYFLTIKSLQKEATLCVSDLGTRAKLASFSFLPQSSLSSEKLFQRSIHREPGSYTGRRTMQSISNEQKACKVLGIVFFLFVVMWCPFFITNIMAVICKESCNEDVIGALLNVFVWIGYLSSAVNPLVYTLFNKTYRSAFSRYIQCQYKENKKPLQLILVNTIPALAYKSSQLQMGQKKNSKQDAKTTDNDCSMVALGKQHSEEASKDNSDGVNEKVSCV
Sequence of 5-hydroxytryptamine receptor 2A (P28223 whole entry): as the sequence (P28223 whole entry, looked up, one chain of several) above
Sequence of 5-hydroxytryptamine receptor 2B (P41595 whole entry): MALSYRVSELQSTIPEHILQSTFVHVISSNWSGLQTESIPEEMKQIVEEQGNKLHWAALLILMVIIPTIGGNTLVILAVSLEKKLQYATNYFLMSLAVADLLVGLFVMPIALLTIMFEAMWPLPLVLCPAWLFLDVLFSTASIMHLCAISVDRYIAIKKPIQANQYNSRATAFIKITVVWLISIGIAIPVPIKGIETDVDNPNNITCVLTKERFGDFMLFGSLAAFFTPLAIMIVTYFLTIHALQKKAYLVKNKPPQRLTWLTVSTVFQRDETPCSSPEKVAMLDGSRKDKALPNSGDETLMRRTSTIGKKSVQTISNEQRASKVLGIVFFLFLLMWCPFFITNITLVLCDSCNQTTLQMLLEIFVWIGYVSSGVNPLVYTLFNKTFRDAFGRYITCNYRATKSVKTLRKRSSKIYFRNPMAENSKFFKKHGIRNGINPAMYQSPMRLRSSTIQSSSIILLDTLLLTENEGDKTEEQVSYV
Sequence of Cytochrome P450 2C19 (Homo sapiens) (P33261 whole entry, looked up): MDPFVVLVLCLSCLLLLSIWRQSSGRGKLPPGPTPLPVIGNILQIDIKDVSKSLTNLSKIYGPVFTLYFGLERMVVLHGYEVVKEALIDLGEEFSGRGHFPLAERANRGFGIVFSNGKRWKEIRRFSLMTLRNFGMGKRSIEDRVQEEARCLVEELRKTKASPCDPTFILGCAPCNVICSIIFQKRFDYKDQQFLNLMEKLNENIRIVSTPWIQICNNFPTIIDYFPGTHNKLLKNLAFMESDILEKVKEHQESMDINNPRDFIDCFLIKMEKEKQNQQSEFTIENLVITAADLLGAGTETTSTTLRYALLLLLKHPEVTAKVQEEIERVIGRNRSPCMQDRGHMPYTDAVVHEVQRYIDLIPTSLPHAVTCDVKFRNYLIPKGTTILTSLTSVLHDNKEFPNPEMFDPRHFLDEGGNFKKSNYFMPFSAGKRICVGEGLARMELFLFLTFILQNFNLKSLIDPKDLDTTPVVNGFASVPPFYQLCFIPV
T2 sequence (P08684 whole entry): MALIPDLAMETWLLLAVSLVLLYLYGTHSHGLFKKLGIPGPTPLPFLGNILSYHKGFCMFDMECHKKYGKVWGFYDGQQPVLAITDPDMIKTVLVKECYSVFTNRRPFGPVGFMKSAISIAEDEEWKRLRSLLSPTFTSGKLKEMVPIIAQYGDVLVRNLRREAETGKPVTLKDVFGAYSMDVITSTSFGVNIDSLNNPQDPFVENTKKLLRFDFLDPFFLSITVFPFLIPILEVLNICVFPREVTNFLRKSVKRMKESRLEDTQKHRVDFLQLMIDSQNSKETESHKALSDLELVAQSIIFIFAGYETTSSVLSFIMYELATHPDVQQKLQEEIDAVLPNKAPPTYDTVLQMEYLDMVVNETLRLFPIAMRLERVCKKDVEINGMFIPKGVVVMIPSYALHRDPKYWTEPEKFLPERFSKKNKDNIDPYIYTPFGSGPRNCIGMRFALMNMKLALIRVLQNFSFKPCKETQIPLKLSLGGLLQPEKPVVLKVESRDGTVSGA

| Ki [3] [nM] | IC50 (Cytochrome P450 2C9) [nM] | IC50 (Cytochrome P450 1A2) [nM] | Ki [6] [nM] | IC50 (Cytochrome P450 2D6) [nM] | IC50 [7] [nM] | IC50 (Cytochrome P450 3A4 [8]) [nM] | SMILES | ED50 (Rattus norvegicus) [mg/kg] | Ki [1] [nM] | Selectivity ratio [2] | IC50 (Cytochrome P450 3A4 [4]) [nM] | IC50 [5] [nM] |
| --- | --- | --- | --- | --- | --- | --- | --- | --- | --- | --- | --- | --- |
| 2510 |  |  |  |  |  |  | CSc1cc2c(cc1Cl)N(C(=O)Nc1cccnc1)CC2 | 10 | 6.31 | 420 |  |  |
| 398 | > 100000 | 13 | 12.6 | 110 |  | > 100000 | CSc1cc2c(cc1C(F)(F)F)N(C(=O)Nc1cccnc1)CC2 | 1.5 | 2.51 |  |  |  |

Continued, molecule first:

| SMILES | Ki [3] [nM] | IC50 (Cytochrome P450 2C9) [nM] | IC50 (Cytochrome P450 1A2) [nM] | Ki [6] [nM] | IC50 (Cytochrome P450 2D6) [nM] | IC50 [7] [nM] | IC50 (Cytochrome P450 3A4 [8]) [nM] | ED50 (Rattus norvegicus) [mg/kg] | Ki [1] [nM] | Selectivity ratio [2] | IC50 (Cytochrome P450 3A4 [4]) [nM] | IC50 [5] [nM] |
| --- | --- | --- | --- | --- | --- | --- | --- | --- | --- | --- | --- | --- |
| Cc1cc2c(cc1Cl)N(C(=O)Nc1cccnc1)CC2 | 158 |  |  |  |  |  |  | 0.6 | 6.31 | 30 |  |  |
| Cc1cc2c(cc1Cl)N(C(=O)Nc1ccc(Oc3cccnc3C)nc1)CC2 [SB-242084] | 158 | > 100000 | > 100000 | 100 | > 100000 |  |  | 2 | 1 | 160 | > 100000 | > 100000 |
| Cn1ccc2cc3c(cc21)CCN3C(=O)Nc1cccnc1 | 2000 | > 100000 | 50 | 25.1 | 30000 | > 100000 |  | 5.5 |  |  |  |  |
